According to ChEMBL document CHEMBL4689842, “EUbOPEN Chemogenomics Library wave 1” (2021):

How the values were obtained:
HEK-293T = experiment: Multiplex assay against HEK293T; assay type: toxicity, cell-based; details: human;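 on Population Tubulin-Different-Phenotype (%): share of the cells with healthy nuclei that show this phenotype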
Outline: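 Imaging took place on a CQ1 microscope at 37°C and 5% CO2 once compound had been added to live cells stained at seeding with Hoechst33342, BioTracker Green Microtubule Cytoskeleton Dye, MitoTracker Red and Annexin V Alexa Fluor 680. CellPathfinder machine-learning gating classed cells as Hoechst high-intensity objects or normal cells, classed normal cells as having healthy, pyknosed or fragmented nuclei, and classed pyknosed cells as mitotic or apoptotic. Tubulin, mitochondrial-mass and membrane-permeability phenotypes are per cents of the healthy-nucleus cells.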

Fibroblast = experiment: Incucyte cell viability with human fibroblast; assay type: toxicity, cell-based; details: 10 µM, compound concentration 10 uM; further: filed as whole numbers so only -1 and 0 and 1 occur
[1] = 12 h, 1 µM, compound concentration 1 uM, replicate 1
[2] = 12 h, 1 µM, compound concentration 1 uM, replicate 2
[3] = 12 h, 10 µM, compound concentration 10 uM, replicate 1
[4] = 12 h, 10 µM, compound concentration 10 uM, replicate 2
[5] = 24 h, 1 µM, compound concentration 1 uM, replicate 1
[6] = 24 h, 1 µM, compound concentration 1 uM, replicate 2
[7] = 24 h, 10 µM, compound concentration 10 uM, replicate 1
[8] = 24 h, 10 µM, compound concentration 10 uM, replicate 2

SMILES: c1ccc2oc(-c3csc(C4CCN(Cc5nc6ncccc6[nH]5)CC4)n3)cc2c1
- Population Apoptotic (%) (HEK-293T; [1]): 23%
- Population Fragmented Nuclei (%) (HEK-293T; [1]): 23%
- Population Healthy Nuclei (%) (HEK-293T; [1]): 39%
- Population Hoechst High Intensity Objects (%) (HEK-293T; [1]): 19%
- Population Membrane Permeable-Phenotype (%) (HEK-293T; [1]): 5%
- Population Mitochondria Different-Phenotype (%) (HEK-293T; [1]): 5%
- Population Mitotic Cells (%) (HEK-293T; [1]): 76%
- Population Normal (%) (HEK-293T; [1]): 80%
- Population Pyknosed Nuclei (%) (HEK-293T; [1]): 37%
- Population Tubulin-Different-Phenotype (%) (HEK-293T; [1]): 7%
- Total Cell Count (HEK-293T; [1]): 599
- Population Apoptotic (%) (HEK-293T; [2]): 13%
- Population Fragmented Nuclei (%) (HEK-293T; [2]): 4%
- Population Healthy Nuclei (%) (HEK-293T; [2]): 83%
- Population Hoechst High Intensity Objects (%) (HEK-293T; [2]): 4%
- Population Membrane Permeable-Phenotype (%) (HEK-293T; [2]): 1%
- Population Mitochondria Different-Phenotype (%) (HEK-293T; [2]): 21%
- Population Mitotic Cells (%) (HEK-293T; [2]): 86%
- Population Normal (%) (HEK-293T; [2]): 95%
- Population Pyknosed Nuclei (%) (HEK-293T; [2]): 11%
- Population Tubulin-Different-Phenotype (%) (HEK-293T; [2]): 13%
- Total Cell Count (HEK-293T; [2]): 1174
- Population Apoptotic (%) (HEK-293T; [3]): 17%
- Population Fragmented Nuclei (%) (HEK-293T; [3]): 18%
- Population Healthy Nuclei (%) (HEK-293T; [3]): 54%
- Population Hoechst High Intensity Objects (%) (HEK-293T; [3]): 14%
- Population Membrane Permeable-Phenotype (%) (HEK-293T; [3]): 5%
- Population Mitochondria Different-Phenotype (%) (HEK-293T; [3]): 5%
- Population Mitotic Cells (%) (HEK-293T; [3]): 82%
- Population Normal (%) (HEK-293T; [3]): 85%
- Population Pyknosed Nuclei (%) (HEK-293T; [3]): 26%
- Population Tubulin-Different-Phenotype (%) (HEK-293T; [3]): 4%
- Total Cell Count (HEK-293T; [3]): 511
- Population Apoptotic (%) (HEK-293T; [4]): 12%
- Population Fragmented Nuclei (%) (HEK-293T; [4]): 6%
- Population Healthy Nuclei (%) (HEK-293T; [4]): 86%
- Population Hoechst High Intensity Objects (%) (HEK-293T; [4]): 3%
- Population Membrane Permeable-Phenotype (%) (HEK-293T; [4]): 2%
- Population Mitochondria Different-Phenotype (%) (HEK-293T; [4]): 10%
- Population Mitotic Cells (%) (HEK-293T; [4]): 87%
- Population Normal (%) (HEK-293T; [4]): 96%
- Population Pyknosed Nuclei (%) (HEK-293T; [4]): 7%
- Total Cell Count (HEK-293T; [4]): 1122
- Population Apoptotic (%) (HEK-293T; [5]): 20%
- Population Fragmented Nuclei (%) (HEK-293T; [5]): 21%
- Population Healthy Nuclei (%) (HEK-293T; [5]): 50%
- Population Hoechst High Intensity Objects (%) (HEK-293T; [5]): 15%
- Population Membrane Permeable-Phenotype (%) (HEK-293T; [5]): 8%
- Population Mitochondria Different-Phenotype (%) (HEK-293T; [5]): 10%
- Population Mitotic Cells (%) (HEK-293T; [5]): 79%
- Population Normal (%) (HEK-293T; [5]): 84%
- Population Pyknosed Nuclei (%) (HEK-293T; [5]): 28%
- Population Tubulin-Different-Phenotype (%) (HEK-293T; [5]): 13%
- Total Cell Count (HEK-293T; [5]): 538
- Population Apoptotic (%) (HEK-293T; [6]): 15%
- Population Fragmented Nuclei (%) (HEK-293T; [6]): 5%
- Population Healthy Nuclei (%) (HEK-293T; [6]): 86%
- Population Hoechst High Intensity Objects (%) (HEK-293T; [6]): 6%
- Population Membrane Permeable-Phenotype (%) (HEK-293T; [6]): 4%
- Population Mitochondria Different-Phenotype (%) (HEK-293T; [6]): 12%
- Population Mitotic Cells (%) (HEK-293T; [6]): 84%
- Population Normal (%) (HEK-293T; [6]): 93%
- Population Pyknosed Nuclei (%) (HEK-293T; [6]): 7%
- Population Tubulin-Different-Phenotype (%) (HEK-293T; [6]): 30%
- Total Cell Count (HEK-293T; [6]): 1346
- Population Apoptotic (%) (HEK-293T; [7]): 16%
- Population Fragmented Nuclei (%) (HEK-293T; [7]): 20%
- Population Healthy Nuclei (%) (HEK-293T; [7]): 60%
- Population Hoechst High Intensity Objects (%) (HEK-293T; [7]): 15%
- Population Membrane Permeable-Phenotype (%) (HEK-293T; [7]): 7%
- Population Mitochondria Different-Phenotype (%) (HEK-293T; [7]): 5%
- Population Mitotic Cells (%) (HEK-293T; [7]): 83%
- Population Normal (%) (HEK-293T; [7]): 84%
- Population Pyknosed Nuclei (%) (HEK-293T; [7]): 19%
- Population Tubulin-Different-Phenotype (%) (HEK-293T; [7]): 7%
- Total Cell Count (HEK-293T; [7]): 500
- Population Apoptotic (%) (HEK-293T; [8]): 5%
- Population Fragmented Nuclei (%) (HEK-293T; [8]): 11%
- Population Healthy Nuclei (%) (HEK-293T; [8]): 84%
- Population Hoechst High Intensity Objects (%) (HEK-293T; [8]): 3%
- Population Membrane Permeable-Phenotype (%) (HEK-293T; [8]): 6%
- Population Mitochondria Different-Phenotype (%) (HEK-293T; [8]): 2%
- Population Mitotic Cells (%) (HEK-293T; [8]): 95%
- Population Normal (%) (HEK-293T; [8]): 96%
- Population Pyknosed Nuclei (%) (HEK-293T; [8]): 3%
- Population Tubulin-Different-Phenotype (%) (HEK-293T; [8]): 9%
- Total Cell Count (HEK-293T; [8]): 1653
- Growth Rate (Fibroblast; 6 h, replicate number 1, timepoint 6 hours): 0
- Growth Rate (Fibroblast; 12 h, replicate number 1, timepoint 12 hours): 0
- Growth Rate (Fibroblast; 12 h, replicate number 2, timepoint 12 hours): 1
- Growth Rate (Fibroblast; 18 h, replicate number 1, timepoint 18 hours): 0
- Growth Rate (Fibroblast; 18 h, replicate number 2, timepoint 18 hours): 1
- Growth Rate (Fibroblast; 24 h, replicate number 1, timepoint 24 hours): 0
- Growth Rate (Fibroblast; 24 h, replicate number 2, timepoint 24 hours): 1
